Measurements gathered from unrelated publications.
Protocols differ between the studies behind these lines. pIC50: −log10 of the molar value.
Read-out: cell growth or viability

SMILES | cell line | technique | concentration | time | quantity | value
COc1cccc(Oc2ccccc2NC(=O)CNC(=O)c2cccc3ccccc23)c1 | HCC 2998 | SRB | – | 48 h | GI50 | 1260 nM
COc1cc(OC)cc(-c2cn(-c3cc(=O)oc4ccc(Br)cc34)nn2)c1 | CCRF-CEM | – | – | 48 h | CC50 | 10500 nM
COc1ccc(-c2ccc(-c3ccc(C(=N)N)nc3)s2)cc1 | SNB-75 | SRB | – | – | GI50 | 1550 nM
COc1ccc(C2=Nn3c(NN=C4C(=O)Nc5ccc(OC)cc54)nnc3SC2)cc1 | UACC-257 | SRB | 10 µM | – | inhibition | 20%
Cc1ccc(C)c(COc2cc(NC(=O)c3ccc4c(c3)OCO4)ccc2N(C)S(C)(=O)=O)c1 | HCC 2998 | SRB | – | 48 h | GI50 | 120 nM
Cc1cc(C)n(C(=S)[S][Au][PH](CCCCCC[PH]([Au][S]C(=S)n2nc(C)cc2C)(c2ccccc2)c2ccccc2)(c2ccccc2)c2ccccc2)n1 | HCC 2998 | – | – | – | GI50 | 252 nM
Oc1ccc(Nc2nc(-c3ccc(Cl)cc3)cs2)cc1 | A375M | MTS | – | 24 h | pIC50 | < 4.00
S=C([S][Au-][P+](CCCCCC[P+]([Au-][S]C(=S)n1cccn1)(c1ccccc1)c1ccccc1)(c1ccccc1)c1ccccc1)n1cccn1 | HCC 2998 | – | – | – | GI50 | 759 nM
COc1cc(-c2ccc(-c3ccc(C(=N)N)nc3)s2)cc(OC)c1OC | SNB-75 | SRB | – | – | GI50 | 1500 nM
COc1cc(-c2cn(-c3ccccc3)nn2)cc(OC)c1OC | CCRF-CEM | – | – | 48 h | CC50 | 34600 nM
CC(C)C[C@H](NC(=O)[C@H](Cc1ccccc1)NC(=O)c1cnccn1)B(O)O | OCI-AML-5 | ATP luminescence | – | – | pIC50 | 7.74
O=C1Nc2ccccc2C1=NNc1nnc2n1N=C(c1ccccc1)CS2 | SNB-75 | SRB | 10 µM | – | inhibition | 35%
